Experimental data published in ChEMBL document CHEMBL4422685, “Design, synthesis and evaluation of a series of 5-methoxy-2,3-naphthalimide derivatives as AcrB inhibitors for the reversal of bacterial resistance” (Bioorg Med Chem Lett, 2019).

Columns and labels:
Escherichia coli [1] = test: Toxicity against wild-type drug-resistant Escherichia coli […] at 128 ug/ml; assay type: organism-based; details: in vivo
Method in brief: (§1)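 MIC determination against wild-type resistant E. coli BW25113 and an isogenic acrB-deleted strain; highest concentration tested 128 mg/L.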

Escherichia coli [2] = test: Toxicity against AcrB deficient Escherichia coli AcrB lacking at 128 ug/ml; assay type: organism-based; details: in vivo; method in brief: as §1
[3] = biological target: T1, Multidrug efflux pump subunit AcrB (Escherichia coli (strain K12)) (UniProt P31224); test: Inhibition of AcrB in wild-type drug-resistant Escherichia coli […] assessed as potentiation of chloramphenicol-induced antimicrobial activity by measuring chloramphenicol MIC at 8 ug/ml by checkerboard titration method (Rvb =16 ug/ml)
T1 sequence (whole entry): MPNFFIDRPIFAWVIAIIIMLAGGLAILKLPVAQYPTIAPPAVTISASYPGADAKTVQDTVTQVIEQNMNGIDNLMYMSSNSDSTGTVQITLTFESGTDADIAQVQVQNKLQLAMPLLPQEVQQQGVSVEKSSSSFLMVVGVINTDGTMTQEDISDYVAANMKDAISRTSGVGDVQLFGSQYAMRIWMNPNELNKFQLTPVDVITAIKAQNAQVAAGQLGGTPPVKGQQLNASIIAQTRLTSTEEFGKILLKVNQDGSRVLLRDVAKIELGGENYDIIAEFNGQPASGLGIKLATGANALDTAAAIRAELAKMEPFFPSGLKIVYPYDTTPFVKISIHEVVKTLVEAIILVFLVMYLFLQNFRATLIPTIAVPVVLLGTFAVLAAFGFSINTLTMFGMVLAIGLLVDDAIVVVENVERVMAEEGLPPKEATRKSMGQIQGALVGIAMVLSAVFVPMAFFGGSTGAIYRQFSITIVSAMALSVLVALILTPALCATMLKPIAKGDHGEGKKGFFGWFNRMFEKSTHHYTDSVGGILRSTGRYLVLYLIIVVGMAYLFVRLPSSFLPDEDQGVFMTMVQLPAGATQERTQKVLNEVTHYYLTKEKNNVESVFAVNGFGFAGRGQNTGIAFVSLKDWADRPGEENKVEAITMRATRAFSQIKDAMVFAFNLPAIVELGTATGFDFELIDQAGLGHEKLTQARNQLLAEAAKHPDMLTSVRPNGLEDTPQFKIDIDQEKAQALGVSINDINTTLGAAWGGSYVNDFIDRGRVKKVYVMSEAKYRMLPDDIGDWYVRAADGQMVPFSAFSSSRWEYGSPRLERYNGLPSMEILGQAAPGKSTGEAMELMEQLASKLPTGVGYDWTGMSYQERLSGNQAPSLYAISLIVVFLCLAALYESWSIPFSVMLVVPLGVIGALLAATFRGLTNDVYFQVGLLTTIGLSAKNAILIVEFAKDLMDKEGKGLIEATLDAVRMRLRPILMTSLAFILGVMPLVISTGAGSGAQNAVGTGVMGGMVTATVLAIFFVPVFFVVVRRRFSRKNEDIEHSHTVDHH

[4] = biological target: T1, Multidrug efflux pump subunit AcrB (Escherichia coli (strain K12)); test: Inhibition of AcrB in wild-type drug-resistant Escherichia coli […] assessed as potentiation of chloramphenicol-induced antimicrobial activity by measuring chloramphenicol MIC at 32 ug/ml by checkerboard titration method (Rvb =16 ug/ml)
[5] = biological target: T1, Multidrug efflux pump subunit AcrB (Escherichia coli (strain K12)); test: Inhibition of AcrB in wild-type drug-resistant Escherichia coli […] assessed as potentiation of chloramphenicol-induced antimicrobial activity by measuring chloramphenicol MIC at 64 ug/ml by checkerboard titration method (Rvb =16 ug/ml)
[6] = biological target: T1, Multidrug efflux pump subunit AcrB (Escherichia coli (strain K12)); test: Inhibition of AcrB in wild-type drug-resistant Escherichia coli […] assessed as potentiation of chloramphenicol-induced antimicrobial activity by measuring chloramphenicol MIC at 128 ug/ml by checkerboard titration method (Rvb =16 ug/ml)
[7] = biological target: T1, Multidrug efflux pump subunit AcrB (Escherichia coli (strain K12)); test: Inhibition of AcrB in wild-type drug-resistant Escherichia coli […] assessed as potentiation of erythromycin-induced antimicrobial activity by measuring erythromycin MIC at 8 ug/ml by checkerboard titration method (reference value: 64 ug/ml)
[8] = biological target: T1, Multidrug efflux pump subunit AcrB (Escherichia coli (strain K12)); test: Inhibition of AcrB in wild-type drug-resistant Escherichia coli […] assessed as potentiation of erythromycin-induced antimicrobial activity by measuring erythromycin MIC at 16 ug/ml by checkerboard titration method (reference value: 64 ug/ml)
[9] = biological target: T1, Multidrug efflux pump subunit AcrB (Escherichia coli (strain K12)); test: Inhibition of AcrB in wild-type drug-resistant Escherichia coli […] assessed as potentiation of erythromycin-induced antimicrobial activity by measuring erythromycin MIC at 32 ug/ml by checkerboard titration method (reference value: 64 ug/ml)
[10] = biological target: T1, Multidrug efflux pump subunit AcrB (Escherichia coli (strain K12)); test: Inhibition of AcrB in wild-type drug-resistant Escherichia coli […] assessed as potentiation of erythromycin-induced antimicrobial activity by measuring erythromycin MIC at 64 ug/ml by checkerboard titration method (reference value: 64 ug/ml)
[11] = biological target: T1, Multidrug efflux pump subunit AcrB (Escherichia coli (strain K12)); test: Inhibition of AcrB in wild-type drug-resistant Escherichia coli […] assessed as potentiation of tetraphenyl phosphonium chloride-induced antimicrobial activity by measuring tetraphenyl phosphonium chloride MIC at 8 ug/ml by checkerboard titration method (reference value: 1024 ug/ml)
[12] = biological target: T1, Multidrug efflux pump subunit AcrB (Escherichia coli (strain K12)); test: Inhibition of AcrB in wild-type drug-resistant Escherichia coli […] assessed as potentiation of tetraphenyl phosphonium chloride-induced antimicrobial activity by measuring tetraphenyl phosphonium chloride MIC at 32 ug/ml by checkerboard titration method (reference value: 1024 ug/ml)
[13] = biological target: T1, Multidrug efflux pump subunit AcrB (Escherichia coli (strain K12)); test: Inhibition of AcrB in wild-type drug-resistant Escherichia coli […] assessed as potentiation of tetraphenyl phosphonium chloride-induced antimicrobial activity by measuring tetraphenyl phosphonium chloride MIC at 64 ug/ml by checkerboard titration method (reference value: 1024 ug/ml)
[14] = biological target: T1, Multidrug efflux pump subunit AcrB (Escherichia coli (strain K12)); test: Inhibition of AcrB in wild-type drug-resistant Escherichia coli […] assessed as potentiation of levofloxacin-induced antimicrobial activity by measuring levofloxacin MIC at 8 ug/ml by checkerboard titration method (reference value: 0.063 ug/ml)
[15] = biological target: T1, Multidrug efflux pump subunit AcrB (Escherichia coli (strain K12)); test: Inhibition of AcrB in wild-type drug-resistant Escherichia coli […] assessed as potentiation of levofloxacin-induced antimicrobial activity by measuring levofloxacin MIC at 16 ug/ml by checkerboard titration method (reference value: 0.063 ug/ml)
[16] = biological target: T1, Multidrug efflux pump subunit AcrB (Escherichia coli (strain K12)); test: Inhibition of AcrB in wild-type drug-resistant Escherichia coli […] assessed as potentiation of levofloxacin-induced antimicrobial activity by measuring levofloxacin MIC at 32 ug/ml by checkerboard titration method (reference value: 0.063 ug/ml)
[17] = biological target: T1, Multidrug efflux pump subunit AcrB (Escherichia coli (strain K12)); test: Inhibition of AcrB in wild-type drug-resistant Escherichia coli […] assessed as potentiation of levofloxacin-induced antimicrobial activity by measuring levofloxacin MIC at 128 ug/ml by checkerboard titration method (reference value: 0.063 ug/ml)
Escherichia coli [18] = test: Induction of Escherichia coli outer membrane permeabilization assessed as increase in nitrocefin hydrolysis at 128 ug/ml by spectroscopic method; assay type: organism-based

Row | Compound | Activity (Escherichia coli [1]) | Activity (Escherichia coli [2]) | MIC [3] [µg/mL] | MIC [4] [µg/mL] | MIC [5] [µg/mL] | MIC [6] [µg/mL] | MIC [7] [µg/mL] | MIC [8] [µg/mL] | MIC [9] [µg/mL] | MIC [10] [µg/mL] | MIC [11] [µg/mL] | MIC [12] [µg/mL] | MIC [13] [µg/mL] | MIC [14] [µg/mL] | MIC [15] [µg/mL] | MIC [16] [µg/mL] | MIC [17] [µg/mL] | Activity (Escherichia coli [18])
1 | COc1cccc2cc3c(cc12)C(=O)N(C(C)C)C3=O | Non-Toxic | Non-Toxic | 8 | 8 | 8 | 8 | 32 | 32 | 32 | 32 | 1020 | 1020 | 1020 | 0.063 | 0.063 | 0.063 | 0.0313 | Non-Toxic
2 | COc1cccc2cc3c(cc12)C(=O)N(Cc1ccccc1)C3=O | Non-Toxic | Non-Toxic | 16 | 16 | 16 | 8 | 32 | 32 | 32 | 32 | 1020 | 1020 | 1020 | 0.063 | 0.063 | 0.063 | 0.063 | Non-Toxic
3 | CCCCCCN1C(=O)c2cc3cccc(OC)c3cc2C1=O | Non-Toxic | Non-Toxic | 16 | 16 | 8 | 8 | 64 | 32 | 32 | 16 | 1020 | 512 | 512 | 0.063 | 0.063 | 0.063 | 0.0313 | Non-Toxic
4 | COc1cccc2cc3c(cc12)C(=O)N(C)C3=O | Non-Toxic | Non-Toxic | 16 | 16 | 16 | 16 | 64 | 64 | 64 | 32 | 1020 | 1020 | 1020 | 0.063 | 0.063 | 0.0313 | 0.0313 | –
5 | COc1cccc2cc3c(cc12)C(=O)N(c1ccccc1Cl)C3=O | Non-Toxic | Non-Toxic | 16 | 16 | 16 | 16 | 64 | 64 | 64 | 64 | 1020 | 1020 | 1020 | 0.063 | 0.063 | 0.063 | 0.063 | Non-Toxic
